# Data as given in ChEMBL document CHEMBL5335790, “Design, synthesis and biological evaluation of novel 2,4-thiazolidinedione derivatives able to target the human BAG3 protein” (Eur J Med Chem, 2023).
# Calls of active or inactive are those of the source. The calls are words filed in the database; no cut-off is given here.
# Tests used:
# [1] = molecular target: T1, BAG family molecular chaperone regulator 3 (Homo sapiens, UniProt O95817); test: Binding affinity to C-terminal His tagged human BAG3 transfected in HEK293T cells assessed as protein-ligand complex formation by measuring saturated protein magnetization via intermolecular spin-diffusion at 125 uM by STD NMR experiment
# T1 sequence (O95817 whole entry, the tested form may be a part): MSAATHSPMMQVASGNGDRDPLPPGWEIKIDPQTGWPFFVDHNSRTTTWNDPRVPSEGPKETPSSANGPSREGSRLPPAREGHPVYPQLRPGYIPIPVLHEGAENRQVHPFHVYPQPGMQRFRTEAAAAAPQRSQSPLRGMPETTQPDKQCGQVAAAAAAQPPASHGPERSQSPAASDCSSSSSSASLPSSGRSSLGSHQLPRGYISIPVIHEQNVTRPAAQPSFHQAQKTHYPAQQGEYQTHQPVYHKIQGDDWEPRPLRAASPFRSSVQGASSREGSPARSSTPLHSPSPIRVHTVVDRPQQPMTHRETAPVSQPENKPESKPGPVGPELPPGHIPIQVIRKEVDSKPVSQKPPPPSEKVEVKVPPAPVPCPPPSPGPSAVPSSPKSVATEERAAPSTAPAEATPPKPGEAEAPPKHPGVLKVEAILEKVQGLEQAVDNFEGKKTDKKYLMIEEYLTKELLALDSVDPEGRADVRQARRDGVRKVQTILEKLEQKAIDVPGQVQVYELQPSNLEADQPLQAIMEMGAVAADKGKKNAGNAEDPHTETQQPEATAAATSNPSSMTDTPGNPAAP
# HD-MB03 [2] = test: Sensitization of chemotherapy induced cytotoxicity against human HD-MB03 cells assessed as inhibition of cell growth at 10 uM incubated for 72 hrs in presence of 0.5 unit of vincristine, etoposide, cisplatin, cyclophosphamide by resazurin dye based analysis (reference value: 83.74+/- 0.54%); assay type: functional
# HD-MB03 [3] = test: Sensitization of chemotherapy induced cytotoxicity against human HD-MB03 cells assessed as inhibition of cell growth at 1.25 uM incubated for 72 hrs in presence of 0.12 unit of vincristine, etoposide, cisplatin, cyclophosphamide by resazurin dye based analysis (reference value: 51.43 +/- 1.17%); assay type: functional
# HD-MB03 [4] = test: Cytotoxicity against human HD-MB03 cells assessed as inhibition of cell growth at 5 uM incubated for 72 hrs by resazurin dye based analysis relative to control; assay type: functional
# Procedure, shortened: (§1)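 Resazurin viability in HD-MB03 cells, 2000/well, single-agent arm of the 6x6 matrix. Inhibitor was added 24 h after seeding, in a 6-point 2-fold series, duplicates, two independent experiments. After 72 h exposure, resazurin was added at 44 µM final for 3 h at 37 °C and fluorescence read at 590 nm. Viability normalized to 1 µM bortezomib and 0.5% DMSO controls.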
# [5] = molecular target: T1, BAG family molecular chaperone regulator 3; test: Binding affinity to CM4 sensorchip immobilized C-terminal His tagged human BAG3 transfected in HEK293T cells assessed as binding capacity at 50 uM by SPR analysis
# Procedure, shortened: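 SPR screen on BAG3-His amine-coupled to a CM4 chip at 60 µg/mL in pH 2.8 acetate. Compound at 50 µM in PBS with 5% DMSO and 0.05% P20 was injected for 90 s at 30 µL/min, then washed. Chip regenerated with 10 mM glycine pH 3. Bound RU read at equilibrium against a void flow cell; 3–10 repeats, mean ± SEM.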
# HD-MB03 [6] = test: Induction of cell cycle arrest in human HD-MB03 cells assessed as accumulation of cells at G2/M phase at 10 uM incubated for 72 hrs by RNase/PI staining based cytofluorimetric analysis (reference value: 4.4%); assay type: functional
# HD-MB03 [7] = test: Induction of apoptosis in human HD-MB03 cells assessed as increase in total apoptotic cells at 20 uM incubated for 24 hrs in presence of chloroquine by Annexin V-FITC/PI staining based cytofluorimetric analysis; assay type: functional, cell-based
# Procedure, shortened: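 HD-MB03 cells exposed to 20 µM with or without chloroquine for 24 h, then stained with annexin V-FITC and PI for flow cytometry. Mean ± SEM of three independent experiments.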
# HD-MB03 [8] = test: Induction of cell cycle arrest in human HD-MB03 cells assessed as accumulation of cells at S phase at 10 uM incubated for 48 hrs by RNase/PI staining based cytofluorimetric analysis (reference value: 40.9%); assay type: functional
# HD-MB03 [9] = test: Induction of autophagy in human HD-MB03 cells assessed as autophagic vacuole formation in presence of chloroquine at 20 uM incubated for 24 hrs by bright field imaging analysis; assay type: functional, cell-based
# HD-MB03 [10] = test: Sensitization of chemotherapy induced cytotoxicity against human HD-MB03 cells assessed as inhibition of cell growth at 20 uM incubated for 72 hrs in presence of 1 unit of vincristine, etoposide, cisplatin, cyclophosphamide by resazurin dye based analysis (reference value: 91.53 +/- 1.15%); assay type: functional
# HD-MB03 [11] = test: Induction of autophagy in human HD-MB03 cells assessed as increase in LC3 green fluorescence at 20 uM incubated for 24 hrs by immunofluorescence analysis; assay type: functional, cell-based
# Procedure, shortened: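 HD-MB03 cells transfected with a fluorescent LC3 plasmid, then treated 24 h later with 20 µM, alone or with chloroquine, for 24 h. Live cells stained 30 min with 50 nM LysoTracker Red and 10 µM Hoechst, then imaged by confocal microscopy. Fluorescence per field was expressed relative to DMSO control set to 1. Mean ± SD of three experiments; 2-way ANOVA.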
# HD-MB03 [12] = test: Cytotoxicity against human HD-MB03 cells assessed as inhibition of cell growth at 10 uM incubated for 72 hrs by resazurin dye based analysis relative to control; assay type: functional
# Procedure, shortened: as §1
# HD-MB03 [13] = test: Sensitization of chemotherapy induced cytotoxicity against human HD-MB03 cells assessed as inhibition of cell growth at 2.5 uM incubated for 72 hrs in presence of 0.5 unit of vincristine, etoposide, cisplatin, cyclophosphamide by resazurin dye based analysis (reference value: 83.74+/- 0.54%); assay type: functional
# HD-MB03 [14] = test: Induction of cell cycle arrest in human HD-MB03 cells assessed as accumulation of cells at G1 phase at 10 uM incubated for 72 hrs by RNase/PI staining based cytofluorimetric analysis (reference value: 54.7%); assay type: functional
# [15] = Cytotoxicity against resting human PBMC cells assessed as cell growth inhibition incubated for 72 hrs by MTT assay; assay type: toxicity, cell-based
# HD-MB03 [16] = test: Sensitization of chemotherapy induced cytotoxicity against human HD-MB03 cells assessed as inhibition of cell growth at 5 uM incubated for 72 hrs in presence of 0.5 unit of vincristine, etoposide, cisplatin, cyclophosphamide by resazurin dye based analysis (reference value: 83.74+/- 0.54%); assay type: functional
# HD-MB03 [17] = test: Sensitization of chemotherapy induced cytotoxicity against human HD-MB03 cells assessed as inhibition of cell growth at 1.25 uM incubated for 72 hrs in presence of 0.25 unit of vincristine, etoposide, cisplatin, cyclophosphamide by resazurin dye based analysis (reference value: 73.44 +/- 0.92%); assay type: functional
# HD-MB03 [18] = test: Induction of cell cycle arrest in human HD-MB03 cells assessed as accumulation of cells at G1 phase at 10 uM incubated for 48 hrs by RNase/PI staining based cytofluorimetric analysis (reference value: 54.7%); assay type: functional
# RS4-11 = test: Antiproliferative activity against human RS4-11 cells assessed as cell growth inhibition incubated for 72 hrs by resazurin dye based analysis; assay type: functional
# Procedure, shortened: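 Cells seeded at 2000/well, treated 24 h later with compounds in a 6-point 2-fold dose series, duplicate wells, two independent experiments. After 72 h, resazurin was added at 44 µM final for 3 h at 37 °C and fluorescence was read at 590 nm. Viability was normalized to 1 µM bortezomib (positive) and 0.5% DMSO (negative) controls. GI50 is the mean ± SEM of dose-response curves.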
# HD-MB03 [19] = test: Sensitization of chemotherapy induced cytotoxicity against human HD-MB03 cells assessed as inhibition of cell growth at 10 uM incubated for 72 hrs in presence of 2 unit of vincristine, etoposide, cisplatin, cyclophosphamide by resazurin dye based analysis (reference value: 97.7 +/- 1.3%); assay type: functional
# HD-MB03 [20] = test: Sensitization of chemotherapy induced cytotoxicity against human HD-MB03 cells assessed as inhibition of cell growth at 1.25 uM incubated for 72 hrs in presence of 1 unit of vincristine, etoposide, cisplatin, cyclophosphamide by resazurin dye based analysis (reference value: 91.53 +/- 1.15%); assay type: functional
# HD-MB03 [21] = test: Sensitization of chemotherapy induced cytotoxicity against human HD-MB03 cells assessed as inhibition of cell growth at 2.5 uM incubated for 72 hrs in presence of 2 unit of vincristine, etoposide, cisplatin, cyclophosphamide by resazurin dye based analysis (reference value: 97.7 +/- 1.3%); assay type: functional
structure (smiles),measurement,setting,value
CC(C(=O)N1CCOCC1)N1C(=O)S/C(=C\c2cccc(O)c2O)C1=O (racemic),Activity,[1],Active
same,inhibition at 10 µM,HD-MB03 [2],89.1%
same,inhibition at 1.25 µM,HD-MB03 [3],47.7%
same,inhibition at 5 µM,HD-MB03 [4],3%
same,Activity,[5],> 5 RU
same,Activity,HD-MB03 [6],1.2%
same,Activity,HD-MB03 [7],Active
same,Activity,HD-MB03 [8],41.44%
same,Activity,HD-MB03 [9],inactive
same,inhibition at 20 µM,HD-MB03 [10],89.1%
same,Activity,HD-MB03 [11],Active
same,inhibition at 10 µM,HD-MB03 [12],26.8%
same,inhibition at 2.5 µM,HD-MB03 [13],83.3%
same,Activity,HD-MB03 [14],74%
same,GI50 at 72 h,[15],> 100 µM
same,inhibition at 5 µM,HD-MB03 [16],88.4%
same,inhibition at 1.25 µM,HD-MB03 [17],70.3%
same,Activity,HD-MB03 [18],52.45%
same,GI50,RS4-11,6.7 µM
same,inhibition at 10 µM,HD-MB03 [19],93.2%
same,inhibition at 1.25 µM,HD-MB03 [20],93.1%
same,inhibition at 2.5 µM,HD-MB03 [21],95.4%
